In ChEMBL document CHEMBL1151813, “Synthesis and cytotoxicity of bidesmosidic betulin and betulinic acid saponins” (J Nat Prod, 2009):

Assays:
A549 = experiment: Cytotoxicity against human A549 cells after 48 hrs; type: functional, cell-based; conditions: A549, 48 h
How it was run: (§1)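 Cells grown in MEM (Earle's salts, L-glutamine) with 10% FBS, vitamins, amino acids, pyruvate, penicillin/streptomycin at 37 °C, 5% CO2. 5 × 10³ cells/well adhered 16 h, then increasing concentrations in DMSO (final 0.5% v/v) for 48 h. Resazurin fluorescence read at ex 530/em 590 nm; survival vs control wells after blank subtraction. Three experiments in triplicate; IC50 as mean ± standard deviation.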

PC-3 = experiment: Cytotoxicity against human PC3 cells after 48 hrs; type: functional, cell-based; conditions: PC-3, 48 h; how it was run: as §1
MCF7 = experiment: Cytotoxicity against human MCF7 cells after 48 hrs; type: functional, cell-based; conditions: MCF7, 48 h; how it was run: as §1
[1] = Cytotoxicity against human WS1 cells after 48 hrs; type: cell-based; conditions: WS1, 48 h
DLD-1 = experiment: Cytotoxicity against human DLD1 cells after 48 hrs; type: functional, cell-based; conditions: DLD-1, 48 h; how it was run: as §1

In the case of C=C(C)[C@@H]1CC[C@]2(CO[C@@H]3O[C@H](CO)[C@@H](O)[C@H](O)[C@H]3O)CC[C@]3(C)[C@H](CC[C@@H]4[C@@]5(C)CC[C@H](O[C@@H]6O[C@@H](C)[C@H](O)[C@@H](O)[C@H]6O)C(C)(C)[C@@H]5CC[C@]43C)[C@@H]12, the IC50 (A549) is reported as 16.8 µM, the IC50 (PC-3) is reported as 6.9 µM and the IC50 (MCF7) is reported as 9 µM. It also gave an IC50 [1] of 5.3 µM and an IC50 (DLD-1) of 10.6 µM.

With C=C(C)[C@@H]1CC[C@]2(C(=O)O[C@@H]3O[C@H](CO)[C@@H](O)[C@H](O)[C@H]3O)CC[C@]3(C)[C@H](CC[C@@H]4[C@@]5(C)CC[C@H](O[C@@H]6O[C@H](CO)[C@@H](O)[C@H](O)[C@H]6O)C(C)(C)[C@@H]5CC[C@]43C)[C@@H]12 the IC50 (A549) was over 100 µM, the IC50 (PC-3) was 66 µM and the IC50 (MCF7) was 20 µM. The IC50 [1] was 35 µM and the IC50 (DLD-1) was over 100 µM.

Work on C=C(C)[C@@H]1CC[C@]2(CO[C@@H]3O[C@H](CO)[C@@H](O)[C@H](O)[C@H]3O)CC[C@]3(C)[C@H](CC[C@@H]4[C@@]5(C)CC[C@H](O[C@@H]6OC[C@H](O)[C@H](O)[C@H]6O)C(C)(C)[C@@H]5CC[C@]43C)[C@@H]12 yielded an IC50 (A549) of over 100 µM, an IC50 (PC-3) of 5.3 µM and an IC50 (MCF7) of 9.5 µM. The IC50 [1] was 4.5 µM and the IC50 (DLD-1) was 19 µM.

With C=C(C)[C@@H]1CC[C@]2(C(=O)O[C@@H]3O[C@H](CO)[C@@H](O)[C@H](O)[C@H]3O)CC[C@]3(C)[C@H](CC[C@@H]4[C@@]5(C)CC[C@H](O)C(C)(C)[C@@H]5CC[C@]43C)[C@@H]12 the IC50 (A549) was over 100 µM, the IC50 (PC-3) was over 100 µM and the IC50 (MCF7) was over 100 µM. It also gave an IC50 [1] of over 100 µM and an IC50 (DLD-1) of over 100 µM.

In the case of C=C(C)[C@@H]1CC[C@]2(C(=O)O[C@@H]3O[C@H](CO)[C@@H](O)[C@H](O)[C@H]3O)CC[C@]3(C)[C@H](CC[C@@H]4[C@@]5(C)CC[C@H](O[C@@H]6OC[C@H](O)[C@H](O)[C@H]6O)C(C)(C)[C@@H]5CC[C@]43C)[C@@H]12, the IC50 (A549) is reported as 76 µM, the IC50 (PC-3) is reported as 68 µM and the IC50 (MCF7) is reported as 23 µM. It also gave an IC50 [1] of 50 µM and an IC50 (DLD-1) of 60 µM.

With C=C(C)[C@@H]1CC[C@]2(CO[C@@H]3O[C@H](CO)[C@@H](O)[C@H](O)[C@H]3O)CC[C@]3(C)[C@H](CC[C@@H]4[C@@]5(C)CC[C@H](O[C@@H]6O[C@H](CO)[C@@H](O)[C@H](O)[C@H]6O)C(C)(C)[C@@H]5CC[C@]43C)[C@@H]12 the IC50 (A549) was over 100 µM, the IC50 (PC-3) was over 100 µM and the IC50 (MCF7) was 14.5 µM. The IC50 [1] was 20 µM and the IC50 (DLD-1) was 27 µM.

Compound C=C(C)[C@@H]1CC[C@]2(CO[C@@H]3O[C@@H](C)[C@H](O)[C@@H](O)[C@H]3O)CC[C@]3(C)[C@H](CC[C@@H]4[C@@]5(C)CC[C@H](O[C@@H]6O[C@@H](C)[C@H](O)[C@@H](O)[C@H]6O)C(C)(C)[C@@H]5CC[C@]43C)[C@@H]12 has an IC50 (A549) of 1.9 µM, an IC50 (PC-3) of 1.8 µM and an IC50 (MCF7) of 1.7 µM. For the same compound, the IC50 [1] was 1.3 µM and the IC50 (DLD-1) was 1.9 µM.

For C=C(C)[C@@H]1CC[C@]2(C(=O)O[C@@H]3O[C@H](CO)[C@@H](O)[C@H](O)[C@H]3O)CC[C@]3(C)[C@H](CC[C@@H]4[C@@]5(C)CC[C@H](O[C@@H]6O[C@@H](C)[C@H](O)[C@@H](O)[C@H]6O)C(C)(C)[C@@H]5CC[C@]43C)[C@@H]12, the IC50 (A549) was 23 µM, the IC50 (PC-3) was 11.2 µM and the IC50 (MCF7) was 5.7 µM. It also gave an IC50 [1] of 9 µM and an IC50 (DLD-1) of 11 µM.

In the case of C=C(C)[C@@H]1CC[C@]2(C(=O)O[C@@H]3O[C@@H](C)[C@H](O)[C@@H](O)[C@H]3O)CC[C@]3(C)[C@H](CC[C@@H]4[C@@]5(C)CC[C@H](O[C@@H]6O[C@@H](C)[C@H](O)[C@@H](O)[C@H]6O)C(C)(C)[C@@H]5CC[C@]43C)[C@@H]12, the IC50 (A549) is reported as 7.2 µM, the IC50 (PC-3) is reported as 7.2 µM and the IC50 (MCF7) is reported as 6 µM. For the same compound, the IC50 [1] was 4.9 µM and the IC50 (DLD-1) was 7.3 µM.

Work on C=C(C)[C@@H]1CC[C@]2(CO[C@@H]3O[C@H](CO)[C@@H](O)[C@H](O)[C@H]3O)CC[C@]3(C)[C@H](CC[C@@H]4[C@@]5(C)CC[C@H](O)C(C)(C)[C@@H]5CC[C@]43C)[C@@H]12 yielded an IC50 (A549) of over 100 µM, an IC50 (PC-3) of over 100 µM and an IC50 (MCF7) of over 100 µM. The IC50 [1] was over 100 µM and the IC50 (DLD-1) was over 100 µM.

Compound C=C(C)[C@@H]1CC[C@]2(C(=O)O)CC[C@]3(C)[C@H](CC[C@@H]4[C@@]5(C)CC[C@H](O)C(C)(C)[C@@H]5CC[C@]43C)[C@@H]12 [BETULINIC ACID] has an IC50 (A549) of 10.3 µM, an IC50 (PC-3) of 40 µM and an IC50 (MCF7) of 41 µM. It also gave an IC50 [1] of 12 µM and an IC50 (DLD-1) of 15 µM.

In the case of C=C(C)[C@@H]1CC[C@]2(CO)CC[C@]3(C)[C@H](CC[C@@H]4[C@@]5(C)CC[C@H](O)C(C)(C)[C@@H]5CC[C@]43C)[C@@H]12 [BETULIN], the IC50 (A549) is reported as 3.8 µM, the IC50 (PC-3) is reported as 17.9 µM and the IC50 (MCF7) is reported as 23.3 µM. The IC50 [1] was 3.6 µM and the IC50 (DLD-1) was 6.6 µM.

In the case of COc1cc([C@@H]2c3cc4c(cc3[C@@H](O[C@@H]3O[C@@H]5CO[C@@H](C)O[C@H]5[C@H](O)[C@H]3O)[C@H]3COC(=O)[C@H]23)OCO4)cc(OC)c1O [ETOPOSIDE], the IC50 (A549) is reported as 1.2 µM, the IC50 (PC-3) is reported as 1.7 µM and the IC50 (MCF7) is reported as 0.7 µM. The IC50 [1] was 34 µM and the IC50 (DLD-1) was 27 µM.
